ChEMBL document CHEMBL4261538, “Synthesis and molecular docking studies of xanthone attached amino acids as potential antimicrobial and anti-inflammatory agents” (Medchemcomm, 2017)
Values after ≈ are worked out from the molar mass of the structure shown.

Assays:
Staphylococcus aureus [1] = assay: Antibacterial activity against Staphylococcus aureus at 25 ug/ml incubated for 24 hrs by agar well diffusion method; type: functional; details: read-out: DIZ
Outline: (§1)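 Bacteria grown in nutrient broth at 37 °C for 24 h, then subcultured at room temperature. Compounds dissolved in DMSO at 5 mg mL⁻¹ and 5–20 µL added to 6 mm wells, giving 25, 50, 75, 100 µg per well. Gentamicin was the positive control and DMSO the negative control. Plates held at 37 °C for 24 h, then inhibition zone diameter (mm) measured. Values are means of three determinations.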

Staphylococcus aureus [2] = assay: Antibacterial activity against Staphylococcus aureus at 50 ug/ml incubated for 24 hrs by agar well diffusion method; type: functional; details: read-out: DIZ; outline: as §1
Staphylococcus aureus [3] = assay: Antibacterial activity against Staphylococcus aureus at 75 ug/ml incubated for 24 hrs by agar well diffusion method; type: functional; details: read-out: DIZ; outline: as §1
Staphylococcus aureus [4] = assay: Antibacterial activity against Staphylococcus aureus at 100 ug/ml incubated for 24 hrs by agar well diffusion method; type: functional; details: read-out: DIZ; outline: as §1
Bacillus subtilis [5] = assay: Antibacterial activity against Bacillus subtilis at 25 ug/ml incubated for 24 hrs by agar well diffusion method; type: functional; details: read-out: DIZ; outline: as §1
Bacillus subtilis [6] = assay: Antibacterial activity against Bacillus subtilis at 50 ug/ml incubated for 24 hrs by agar well diffusion method; type: functional; details: read-out: DIZ; outline: as §1
Bacillus subtilis [7] = assay: Antibacterial activity against Bacillus subtilis at 75 ug/ml incubated for 24 hrs by agar well diffusion method; type: functional; details: read-out: DIZ; outline: as §1
Bacillus subtilis [8] = assay: Antibacterial activity against Bacillus subtilis at 100 ug/ml incubated for 24 hrs by agar well diffusion method; type: functional; details: read-out: DIZ; outline: as §1
Escherichia coli [9] = assay: Antibacterial activity against Escherichia coli at 25 ug/ml incubated for 24 hrs by agar well diffusion method; type: functional; details: read-out: DIZ; outline: as §1
Escherichia coli [10] = assay: Antibacterial activity against Escherichia coli at 50 ug/ml incubated for 24 hrs by agar well diffusion method; type: functional; details: read-out: DIZ; outline: as §1
Escherichia coli [11] = assay: Antibacterial activity against Escherichia coli at 75 ug/ml incubated for 24 hrs by agar well diffusion method; type: functional; details: read-out: DIZ; outline: as §1
Escherichia coli [12] = assay: Antibacterial activity against Escherichia coli at 100 ug/ml incubated for 24 hrs by agar well diffusion method; type: functional; details: read-out: DIZ; outline: as §1
Klebsiella pneumoniae [13] = assay: Antibacterial activity against Klebsiella pneumoniae at 25 ug/ml incubated for 24 hrs by agar well diffusion method; type: functional; details: read-out: DIZ; outline: as §1
Klebsiella pneumoniae [14] = assay: Antibacterial activity against Klebsiella pneumoniae at 50 ug/ml incubated for 24 hrs by agar well diffusion method; type: functional; details: read-out: DIZ; outline: as §1
Klebsiella pneumoniae [15] = assay: Antibacterial activity against Klebsiella pneumoniae at 75 ug/ml incubated for 24 hrs by agar well diffusion method; type: functional; details: read-out: DIZ; outline: as §1
Klebsiella pneumoniae [16] = assay: Antibacterial activity against Klebsiella pneumoniae at 100 ug/ml incubated for 24 hrs by agar well diffusion method; type: functional; details: read-out: DIZ; outline: as §1
Aspergillus niger [17] = assay: Antifungal activity against Aspergillus niger at 25 ug/ml incubated for 48 hrs by agar well diffusion method; type: functional; details: read-out: DIZ
Outline: (§2)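 Compounds dissolved in DMSO at 5 mg mL⁻¹ and 5–20 µL added to 6 mm wells, giving 25, 50, 75, 100 µg per well. Bavistin was the positive control and DMSO the negative control. Plates incubated at 28 °C for 48 h, then inhibition zone diameter (mm) measured. Values are means of three determinations.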

Aspergillus niger [18] = assay: Antifungal activity against Aspergillus niger at 50 ug/ml incubated for 48 hrs by agar well diffusion method; type: functional; details: read-out: DIZ; outline: as §2
Aspergillus niger [19] = assay: Antifungal activity against Aspergillus niger at 75 ug/ml incubated for 48 hrs by agar well diffusion method; type: functional; details: read-out: DIZ; outline: as §2
Aspergillus niger [20] = assay: Antifungal activity against Aspergillus niger at 100 ug/ml incubated for 48 hrs by agar well diffusion method; type: functional; details: read-out: DIZ; outline: as §2
Candida albicans [21] = assay: Antifungal activity against Candida albicans at 25 ug/ml incubated for 48 hrs by agar well diffusion method; type: functional; details: read-out: DIZ; outline: as §2
Candida albicans [22] = assay: Antifungal activity against Candida albicans at 50 ug/ml incubated for 48 hrs by agar well diffusion method; type: functional; details: read-out: DIZ; outline: as §2
Candida albicans [23] = assay: Antifungal activity against Candida albicans at 75 ug/ml incubated for 48 hrs by agar well diffusion method; type: functional; details: read-out: DIZ; outline: as §2
Candida albicans [24] = assay: Antifungal activity against Candida albicans at 100 ug/ml incubated for 48 hrs by agar well diffusion method; type: functional; details: read-out: DIZ; outline: as §2
Fusarium oxysporum [25] = assay: Antifungal activity against Fusarium oxysporum at 25 ug/ml incubated for 48 hrs by agar well diffusion method; type: functional; details: read-out: DIZ; outline: as §2
Fusarium oxysporum [26] = assay: Antifungal activity against Fusarium oxysporum at 50 ug/ml incubated for 48 hrs by agar well diffusion method; type: functional; details: read-out: DIZ; outline: as §2
Fusarium oxysporum [27] = assay: Antifungal activity against Fusarium oxysporum at 75 ug/ml incubated for 48 hrs by agar well diffusion method; type: functional; details: read-out: DIZ; outline: as §2
Fusarium oxysporum [28] = assay: Antifungal activity against Fusarium oxysporum at 100 ug/ml incubated for 48 hrs by agar well diffusion method; type: functional; details: read-out: DIZ; outline: as §2
Staphylococcus aureus [29] = assay: Antibacterial activity against Staphylococcus aureus incubated for 24 hrs by microdilution method; type: functional
Bacillus subtilis [30] = assay: Antibacterial activity against Bacillus subtilis incubated for 24 hrs by microdilution method; type: functional
Escherichia coli [31] = assay: Antibacterial activity against Escherichia coli incubated for 24 hrs by microdilution method; type: functional
Klebsiella pneumoniae [32] = assay: Antibacterial activity against Klebsiella pneumoniae incubated for 24 hrs by microdilution method; type: functional
Aspergillus niger [33] = assay: Antifungal activity against Aspergillus niger incubated for 48 to 72 hrs by microdilution method; type: functional
Outline: (§3)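 Sabouraud agar plates inoculated with fungal suspension at 10⁵ CFU mL⁻¹ plus serially diluted compounds and bavistin reference, both in DMSO. Incubated at 25 °C for 48–72 h. MIC is the lowest concentration completely inhibiting growth. Values are means of three determinations.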

Candida albicans [34] = assay: Antifungal activity against Candida albicans incubated for 48 to 72 hrs by microdilution method; type: functional; outline: as §3
Fusarium oxysporum [35] = assay: Antifungal activity against Fusarium oxysporum incubated for 48 to 72 hrs by microdilution method; type: functional; outline: as §3
Staphylococcus aureus [36] = assay: Induction of cell membrane damage in Staphylococcus aureus assessed as cell content leakage at MIC by spectrophotometric method; type: functional, organism-based; details: TDE = time-dependent effect
Outline: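 Log-phase S. aureus inoculated into 0.1% sterile peptone water, with an untreated control, and held at 37 °C for 0, 30, 60 and 120 min. 1 mL of broth centrifuged and supernatant OD read at 260 nm to measure released DNA. Run in triplicate, repeated three times.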

Erythrocyte = assay: Anti-inflammatory activity in human RBC assessed as inhibition of hypotonic solution-induced hemolysis after 10 mins by spectrophotometric method; type: functional, cell-based
Outline: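 Human blood (heparinized) washed with 0.9% saline, packed cells made into a 40% v/v stock in isotonic phosphate buffer (154 mM NaCl, 10 mM sodium phosphate, pH 7.4). Stock RBC mixed with hypotonic buffer (50 mM NaCl, 10 mM phosphate, pH 7.4) plus sample at 20–100 µg mL⁻¹.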

| SMILES | zone of inhibition at 25 µg/mL (Staphylococcus aureus [1]) | zone of inhibition at 50 µg/mL (Staphylococcus aureus [2]) | zone of inhibition at 75 µg/mL (Staphylococcus aureus [3]) | zone of inhibition at 100 µg/mL (Staphylococcus aureus [4]) | zone of inhibition at 25 µg/mL (Bacillus subtilis [5]) | zone of inhibition at 50 µg/mL (Bacillus subtilis [6]) | zone of inhibition at 75 µg/mL (Bacillus subtilis [7]) | zone of inhibition at 100 µg/mL (Bacillus subtilis [8]) | zone of inhibition at 25 µg/mL (Escherichia coli [9]) | zone of inhibition at 50 µg/mL (Escherichia coli [10]) | zone of inhibition at 75 µg/mL (Escherichia coli [11]) | zone of inhibition at 100 µg/mL (Escherichia coli [12]) | zone of inhibition at 25 µg/mL (Klebsiella pneumoniae [13]) | zone of inhibition at 50 µg/mL (Klebsiella pneumoniae [14]) | zone of inhibition at 75 µg/mL (Klebsiella pneumoniae [15]) | zone of inhibition at 100 µg/mL (Klebsiella pneumoniae [16]) | zone of inhibition at 25 µg/mL (Aspergillus niger [17]) | zone of inhibition at 50 µg/mL (Aspergillus niger [18]) | zone of inhibition at 75 µg/mL (Aspergillus niger [19]) | zone of inhibition at 100 µg/mL (Aspergillus niger [20]) | further results |
| --- | --- | --- | --- | --- | --- | --- | --- | --- | --- | --- | --- | --- | --- | --- | --- | --- | --- | --- | --- | --- | --- |
| CC(C)(C)OC(=O)N1CCC[C@H]1C(=O)Oc1ccc2c(=O)c3ccccc3oc2c1 | 17 mm | 24 mm | 29 mm | 33 mm | 15 mm | 24 mm | 31 mm | 35 mm | 17 mm | 26 mm | 31 mm | 36 mm | 13 mm | 21 mm | 27 mm | 32 mm | 17 mm | 24 mm | 30 mm | 33 mm | zone of inhibition at 25 µg/mL (Candida albicans [21]): 16 mm; zone of inhibition at 50 µg/mL (Candida albicans [22]): 22 mm; zone of inhibition at 75 µg/mL (Candida albicans [23]): 27 mm; zone of inhibition at 100 µg/mL (Candida albicans [24]): 34 mm; zone of inhibition at 25 µg/mL (Fusarium oxysporum [25]): 20 mm; zone of inhibition at 50 µg/mL (Fusarium oxysporum [26]): 24 mm; zone of inhibition at 75 µg/mL (Fusarium oxysporum [27]): 29 mm; zone of inhibition at 100 µg/mL (Fusarium oxysporum [28]): 35 mm; MIC (Staphylococcus aureus [29]): 27 µg/mL (≈ 65.9 µM); MIC (Bacillus subtilis [30]): 26 µg/mL (≈ 63.5 µM); MIC (Escherichia coli [31]): 25 µg/mL (≈ 61.1 µM); MIC (Klebsiella pneumoniae [32]): 24 µg/mL (≈ 58.6 µM); MIC (Aspergillus niger [33]): 29 µg/mL (≈ 70.8 µM); MIC (Candida albicans [34]): 24 µg/mL (≈ 58.6 µM); MIC (Fusarium oxysporum [35]): 25 µg/mL (≈ 61.1 µM); Activity (Staphylococcus aureus [36]): Tde; IC50 (Erythrocyte): 34 µg/mL (≈ 83 µM) |
| Cl.O=C(Oc1ccc2c(=O)c3ccccc3oc2c1)[C@@H]1CCCN1 | 20 mm | 27 mm | 31 mm | 35 mm | 18 mm | 26 mm | 32 mm | 37 mm | 20 mm | 25 mm | 32 mm | 39 mm | 18 mm | 28 mm | 33 mm | 38 mm | 17 mm | 24 mm | 30 mm | 33 mm | zone of inhibition at 25 µg/mL (Candida albicans [21]): 16 mm; zone of inhibition at 50 µg/mL (Candida albicans [22]): 22 mm; zone of inhibition at 75 µg/mL (Candida albicans [23]): 27 mm; zone of inhibition at 100 µg/mL (Candida albicans [24]): 34 mm; zone of inhibition at 25 µg/mL (Fusarium oxysporum [25]): 20 mm; zone of inhibition at 50 µg/mL (Fusarium oxysporum [26]): 24 mm; zone of inhibition at 75 µg/mL (Fusarium oxysporum [27]): 29 mm; zone of inhibition at 100 µg/mL (Fusarium oxysporum [28]): 35 mm; MIC (Staphylococcus aureus [29]): 26 µg/mL; MIC (Bacillus subtilis [30]): 25 µg/mL; MIC (Escherichia coli [31]): 24 µg/mL; MIC (Klebsiella pneumoniae [32]): 26 µg/mL; MIC (Aspergillus niger [33]): 27 µg/mL; MIC (Candida albicans [34]): 28 µg/mL; MIC (Fusarium oxysporum [35]): 28 µg/mL; Activity (Staphylococcus aureus [36]): Tde; IC50 (Erythrocyte): 36 µg/mL |
| CC(C)(C)OC(=O)N[C@@H](Cc1ccccc1)C(=O)Oc1ccc2c(=O)c3ccccc3oc2c1 | 18 mm | 25 mm | 31 mm | 34 mm | 17 mm | 26 mm | 33 mm | 36 mm | 16 mm | 25 mm | 32 mm | 34 mm | 20 mm | 27 mm | 33 mm | 37 mm | 17 mm | 28 mm | 35 mm | 40 mm | zone of inhibition at 25 µg/mL (Candida albicans [21]): 22 mm; zone of inhibition at 50 µg/mL (Candida albicans [22]): 27 mm; zone of inhibition at 75 µg/mL (Candida albicans [23]): 32 mm; zone of inhibition at 100 µg/mL (Candida albicans [24]): 38 mm; zone of inhibition at 25 µg/mL (Fusarium oxysporum [25]): 14 mm; zone of inhibition at 50 µg/mL (Fusarium oxysporum [26]): 22 mm; zone of inhibition at 75 µg/mL (Fusarium oxysporum [27]): 27 mm; zone of inhibition at 100 µg/mL (Fusarium oxysporum [28]): 32 mm; MIC (Staphylococcus aureus [29]): 25 µg/mL (≈ 54.4 µM); MIC (Bacillus subtilis [30]): 26 µg/mL (≈ 56.6 µM); MIC (Escherichia coli [31]): 22 µg/mL (≈ 47.9 µM); MIC (Klebsiella pneumoniae [32]): 26 µg/mL (≈ 56.6 µM); MIC (Aspergillus niger [33]): 28 µg/mL (≈ 60.9 µM); MIC (Candida albicans [34]): 30 µg/mL (≈ 65.3 µM); MIC (Fusarium oxysporum [35]): 27 µg/mL (≈ 58.8 µM); Activity (Staphylococcus aureus [36]): Tde; IC50 (Erythrocyte): 38 µg/mL (≈ 82.7 µM) |
